Reference: ChEMBL document CHEMBL1122860, “Stereoselectivity of muscarinic receptors in vivo and in vitro for oxotremorine analogues. N-[4-(tertiary amino)-2-butynyl]-5-methyl-2-pyrrolidones” (J Med Chem, 1985)
Activity calls are given as the source filed them. The rule behind the calls is not given here.

Legend:
Mus musculus [1] = species on record: Mus musculus; assay: Tested for tremorolytic activity in mice, expressed as dose required to double the dose of oxotremorine inducing a predetermined (grade 2) tremor intensity.; type: functional
In short: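 Antagonist given i.p. to groups of six or more mice at four linearly spaced doses including zero, 15 min before i.v. oxotremorine (log dose series, 0.1 log spacing). Median oxotremorine dose evoking grade 2 tremor estimated by Dixon up-and-down method, tremor scored visually over first 5 min. The antagonist dose doubling that median dose was found by linear regression.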

[2] = molecular target: T1, Muscarinic acetylcholine receptor (Homo sapiens) (UniProt P20309+P08173+P11229+P08172+P08912); assay: Tested for agonist activity at Muscarinic acetylcholine receptor in guinea pig ileum; type: functional, tissue-based; conditions: Cavia porcellus, target entry is the homologue from another species
[3] = Acute toxicity in mice; type: organism-based; conditions: mouse, in vivo
In short: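 Mice given compound intravenously; LD50 determined by the up and down method for small samples. Mortality counted at 15 min.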

[4] = molecular target: T1, Muscarinic acetylcholine receptor (Homo sapiens); assay: Tested for agonist activity at muscarinic receptor in guinea pig ileum, expressed as equipotent molar ratio relative to carbamylcholine.; type: functional, tissue-based; conditions: Cavia porcellus
[5] = Tested for its effect on contraction of frog rectus abdominis muscle, expressed as equipotent molar ratio relative to carbamylcholine.; type: functional
In short: (§1)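 Rana pipiens rectus abdominis held at 20 °C in aerated Clark-Ringer solution, pH 7.4. Each drug concentration applied for 5 min. Equipotent molar ratio relative to carbachol determined in three-point assays.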

frog = assay: Tested for its effect on contraction of frog rectus abdominis muscle, expressed as equipotent molar ratio relative to carbamylcholine; Inactive; type: functional, tissue-based; in short: as §1
Cavia porcellus [6] = species on record: Cavia porcellus; assay: Percent occupancy for 50% response calculated from (100 x ED50)/(KA+ED50).; type: functional
In short: (§2)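 Isolated guinea pig ileum. Control agonist dose-response curves were run, then tissue treated with propylbenzilylcholine mustard 2×10⁻⁸ M for 15–20 min, cutting maximal response by 20–80%. Double-reciprocal plots of equieffective agonist concentrations before and after treatment gave K_A (Furchgott method). Relative efficacy was derived from K_A and ED50; occupancy for 50% response was taken as 100ED50/(K_A + ED50).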

Cavia porcellus [7] = species on record: Cavia porcellus; assay: Relative efficacy calculated from KA and ED50 values; type: functional; in short: as §2
[8] = molecular target: T1, Muscarinic acetylcholine receptor (Homo sapiens); conditions: Cavia porcellus; Ileum
Mus musculus [9] = species on record: Mus musculus; assay: Tested for mydriatic activity in mice, expressed as the dose required to cause half-maximal pupillary dilation.; type: functional
[10] = molecular target: T1, Muscarinic acetylcholine receptor (Homo sapiens); conditions: Cavia porcellus; Ileum; remark: listed apart in the source

SMILES	ED50 (Mus musculus [1]) [µmol/kg]	ED50 [2]	LD50 [3] [µmol/kg]	EPMR [4]	EPMR [5]	other results
CN1[C@@H]2CC[C@H]1C[C@@H](OC(=O)C(CO)c1ccccc1)C2 (stereo partly drawn) [ATROPINE]	0.86					
C[C@H]1CCC(=O)N1CC#CC[N+](C)(C)C.[I-]		1.3	3.5	20	8.8	
C[C@@H]1CCC(=O)N1CC#CC[N+](C)(C)C.[I-]		0.076	8.9	1.2	10	
C[C@@H]1CCC(=O)N1CC#CCN(C)C	2.4	0.29 µM l-1	426	4.6		EPMR (frog): inactive; KA [2]: 2.34; Occupancy (Cavia porcellus [6]): 11%; Relative efficacy (Cavia porcellus [7]): 0.29
C[C@H]1CCC(=O)N1CC#CCN(C)C	50	4.6 µM l-1	183	73.9		EPMR (frog): inactive
C[C@H](C#CCN1CCCC1)N1CCCC1=O	0.26					
CN(C)CC#CCN1CCCC1=O						KA [8]: 22.9 µM l-1; Occupancy (Cavia porcellus [6]): 0.55%; Relative efficacy (Cavia porcellus [7]): 6.51
C[C@@H]1CCC(=O)N1CC#CCN1CCCC1	0.19		45		141	ED50 (Mus musculus [9]): 4.8 µmol/kg
C[C@H]1CCC(=O)N1CC#CCN1CCCC1	4.2		40		132	ED50 (Mus musculus [9]): 66 µmol/kg
CC1CCC(=O)N1CC#CCN1CCCC1 (racemic)	0.4				116	ED50 (Mus musculus [9]): 9 µmol/kg
C[C@@H](C#CCN1CCCC1)N1CCCC1=O	20					
CC1CCC(=O)N1CC#CCN(C)C (racemic)	5.5	0.55 µM l-1		8.8		
O=C1CCCN1CC#CCN1CCCC1 [OXOTREMORINE]			6.7	0.42	49	KA [8]: 0.68; Occupancy (Cavia porcellus [6]): 3.5%; Relative efficacy (Cavia porcellus [7]): 1; ED50 [10]: 0.026 µM l-1
